The record followed here is ChEMBL document CHEMBL2390834, “Structure-activity relationships for ferriprotoporphyrin IX association and β-hematin inhibition by 4-aminoquinolines using experimental and ab initio methods” (Bioorg Med Chem, 2013).

The test system of one assay is Ferriprotoporphyrin IX. Nature of the assay: Binding affinity to ferriprotoporphyrin 9 at pH 7.5 by UV-vis spectrophotometric analysis in presence of 40% DMSO. In outline: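 Association constant (log K) with Fe(III)PPIX measured by spectrophotometric titration in 40% aqueous (v/v) DMSO, pH 7.5, using a previously described method without modification.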
Assay [1] in a line: Inhibition of beta-hematin formation after 60 mins by colorimetric assay relative to Fe(3)PP9. The format is functional. In outline:
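4.5 M acetate drives β-hematin formation. Leftover Fe(III)PPIX is then reacted with 5% aqueous pyridine to give a low-spin bis-pyridyl complex, read colorimetrically. Prior method used unmodified; result reported as BHIA₅₀ (50% inhibitory activity).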

The subject of a further assay is Plasmodium falciparum. Nature of the assay: Antimalarial activity against chloroquine-sensitive Plasmodium falciparum NF54 by [3H]hypoxanthine incorporation assay. Format: functional, organism-based. In outline:
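Chloroquine-sensitive NF54 P. falciparum parasites grown in vitro; growth measured by [³H]-hypoxanthine incorporation, essentially as in earlier work; IC50 in nM.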

For the compound `CCN(CC)CCNc1ccnc2cc(N)ccc12`, the log K in the assay on Ferriprotoporphyrin IX worked out at 4.35. Also, the IA50 in assay [1] is over 20 equiv.

Turning to `Nc1ccnc2cc([N+](=O)[O-])ccc12`, the log K in the assay with Ferriprotoporphyrin IX was found to be 4.57. In addition, in assay [1], the IA50 came to 5.7 equiv.

In the case of `CCN(CC)CCNc1ccnc2cc(Br)ccc12`, the log K in the assay on Ferriprotoporphyrin IX turned out to be 4.99. Besides, the IA50 in assay [1] turned out to be 4.4 equiv.

As to `CNc1ccnc2cc(OC)ccc12`, the log K in the assay with Ferriprotoporphyrin IX was 3.71. The same compound had an IA50 in assay [1] of 10.4 equiv.

Regarding `CCN(CC)CCNc1ccnc2cc(I)ccc12`, the log K in the assay with Ferriprotoporphyrin IX is 5.02. In assay [1], the IA50 amounted to 2.8 equiv.

`NCCNc1ccnc2cc([N+](=O)[O-])ccc12`: the log K in the assay with Ferriprotoporphyrin IX came to 4.48. The same compound gave a half-inhibitory concentration (IC50) with Plasmodium falciparum of 747 nM. Besides, the IA50 in assay [1] came to 5.3 equiv.

In the case of `COc1ccc2c(NCCN)ccnc2c1`, in the assay with Ferriprotoporphyrin IX, the log K is 4.47. Besides, the IA50 in assay [1] is 10.6 equiv.

`CCN(CC)CCNc1ccnc2cc(OC)ccc12`: the log K in the assay on Ferriprotoporphyrin IX came out at 4.83. Further, the IA50 in assay [1] was over 20 equiv.

Consider `CNc1ccnc2cc(Cl)ccc12`, for which the log K in the assay with Ferriprotoporphyrin IX amounted to 4.62. In assay [1], this compound displayed an IA50 of 5.7 equiv.

With `NCCNc1ccnc2ccccc12`, the log K with Ferriprotoporphyrin IX worked out at 4.38. The same compound had an IC50 in the assay on Plasmodium falciparum of 66 nM. The IA50 in assay [1] turned out to be 10.6 equiv.

Consider `Nc1ccnc2ccccc12`, for which the log K in the assay with Ferriprotoporphyrin IX stood at 3.83. Further, the IA50 in assay [1] was 10 equiv.

On to `NCCNc1ccnc2cc(Cl)ccc12`, for which the log K in the assay with Ferriprotoporphyrin IX came out at 5.1. Half-maximal inhibition in the assay with Plasmodium falciparum (IC50) required 4.6 nM. Further, the IA50 in assay [1] came to 5.4 equiv.

Turning to `CCN(CC)CCNc1ccnc2ccccc12`, the log K in the assay on Ferriprotoporphyrin IX came to 4.75. The IA50 in assay [1] is over 20 equiv.

Regarding `CCN(CC)CCNc1ccnc2cc(Cl)ccc12`, the log K with Ferriprotoporphyrin IX stood at 5.81. The IA50 in assay [1] turned out to be 2.2 equiv.

For `CNc1ccnc2cc(N)ccc12`, the log K in the assay with Ferriprotoporphyrin IX stood at 4.04. The compound further yielded an IA50 in assay [1] of over 20 equiv.

Take `CNc1ccnc2cc(C(N)=O)ccc12`: in the assay on Ferriprotoporphyrin IX, the log K was 3.43. This compound registered an IA50 in assay [1] of 10.1 equiv.

With `CNc1ccnc2cc(C(F)(F)F)ccc12`, the log K with Ferriprotoporphyrin IX turned out to be 4.18. Besides, the IA50 in assay [1] was determined as 5 equiv.

In the case of `CCN(CC)CCNc1ccnc2cc([N+](=O)[O-])ccc12`, in the assay with Ferriprotoporphyrin IX, the log K amounted to 4.65. Moreover, in assay [1], the IA50 is 3.1 equiv.

Consider `CCN(CC)CCNc1ccnc2cc(C(F)(F)F)ccc12`, for which the log K with Ferriprotoporphyrin IX came to 4.67. The compound also registered an IA50 in assay [1] of 8 equiv.

Consider `CNc1ccnc2cc([N+](=O)[O-])ccc12`, for which the log K in the assay with Ferriprotoporphyrin IX came out at 4.32. In assay [1], this compound came in with an IA50 of 5.5 equiv.

For the compound `Nc1ccnc2cc(C(F)(F)F)ccc12`, in the assay with Ferriprotoporphyrin IX, the log K amounted to 4.41. In assay [1], this compound displayed an IA50 of 5.6 equiv.

For `CCN(CC)CCNc1ccnc2cc(C)ccc12`, in the assay on Ferriprotoporphyrin IX, the log K stood at 4.86. The compound further showed an IA50 in assay [1] of 17 equiv.

Consider `NCCNc1ccnc2cc(C(F)(F)F)ccc12`, for which the log K in the assay on Ferriprotoporphyrin IX worked out at 4.7. In the assay with Plasmodium falciparum, inhibition was half-maximal at 8.6 nM (IC50). In assay [1], this compound returned an IA50 of 5.4 equiv.

Take `CNc1ccnc2ccccc12`: the log K in the assay with Ferriprotoporphyrin IX stood at 3.92. In addition, in assay [1], the IA50 stood at 14.9 equiv.

On to `CNc1ccnc2cc(C#N)ccc12`, for which the log K in the assay on Ferriprotoporphyrin IX worked out at 4.42. In assay [1], this compound returned an IA50 of 4.5 equiv.

For `CNc1ccnc2cc(C)ccc12`, the log K with Ferriprotoporphyrin IX stood at 4.01. The compound further registered an IA50 in assay [1] of 11.1 equiv.

With `Nc1ccc2c(N)ccnc2c1`, in the assay with Ferriprotoporphyrin IX, the log K was determined as 3.44. Moreover, the IA50 in assay [1] is over 20 equiv.

As for `CCN(CC)CCNc1ccnc2cc(F)ccc12`, in the assay on Ferriprotoporphyrin IX, the log K stood at 4.6. The IA50 in assay [1] turned out to be 9.7 equiv.

Take `NC(=O)c1ccc2c(N)ccnc2c1`: the log K with Ferriprotoporphyrin IX worked out at 3.76. For the same compound, the IA50 in assay [1] was 10.3 equiv.

Regarding `N#Cc1ccc2c(N)ccnc2c1`, the log K in the assay on Ferriprotoporphyrin IX turned out to be 4.32. Also, the IA50 in assay [1] is 6.1 equiv.

For the compound `Cc1ccc2c(NCCN)ccnc2c1`, the log K with Ferriprotoporphyrin IX turned out to be 4.35. The same compound displayed a half-inhibitory concentration (IC50) in the assay with Plasmodium falciparum of 37 nM. The compound also registered an IA50 in assay [1] of 10.3 equiv.

`COc1ccc2c(N)ccnc2c1`: in the assay with Ferriprotoporphyrin IX, the log K was found to be 4.24. In assay [1], this compound came in with an IA50 of 15.6 equiv.

Consider `N#Cc1ccc2c(NCCN)ccnc2c1`, for which the log K in the assay with Ferriprotoporphyrin IX was found to be 4.47. Further, inhibition in the assay on Plasmodium falciparum was half-maximal at 20 nM (IC50). Besides, the IA50 in assay [1] was 6.3 equiv.

For `Nc1ccnc2cc(Cl)ccc12`, the log K with Ferriprotoporphyrin IX was 5.01. For the same compound, the IA50 in assay [1] turned out to be 5.8 equiv.

As to `Cc1ccc2c(N)ccnc2c1`, in the assay with Ferriprotoporphyrin IX, the log K is 4.17. The same compound returned an IA50 in assay [1] of 10.8 equiv.
